# Results published in ChEMBL document CHEMBL4184148 (Bioorg Med Chem Lett, 2017).
# Key:
# [1] = system: Mast/stem cell growth factor receptor Kit (Homo sapiens), P10721 [V559D,T670I]; assay: Binding affinity to human partial length KIT V559D/T670I double mutant (Y545 to D952 residues) expressed in Escherichia coli BL21 at 1 uM by Kinomescan method relative to control
# [2] = biological target: Mitotic checkpoint serine/threonine-protein kinase BUB1 (Homo sapiens) (UniProt O43683); assay: Binding affinity to wild-type human partial length BUB1 (Q724 to K1085 residues) expressed in HEK293 cells at 1 uM by Kinomescan method relative to control; assay type: cell-based
# [3] = biological target: SRSF protein kinase 3 (Homo sapiens) (UniProt Q9UPE1); assay: Binding affinity to wild-type human partial length SRPK3 (P41 to P567 residues) expressed in Escherichia coli BL21 at 1 uM by Kinomescan method relative to control
# [4] = biological target: Cyclin-dependent kinase 17 (Homo sapiens) (UniProt Q00537); assay: Binding affinity to wild-type human full length PCTK2 (M1 to F523 residues) expressed in Escherichia coli BL21 at 1 uM by Kinomescan method relative to control
# Cyclin-dependent kinase 17 (Homo sapiens), sequence (Q00537 whole entry, looked up, the tested form may be a part): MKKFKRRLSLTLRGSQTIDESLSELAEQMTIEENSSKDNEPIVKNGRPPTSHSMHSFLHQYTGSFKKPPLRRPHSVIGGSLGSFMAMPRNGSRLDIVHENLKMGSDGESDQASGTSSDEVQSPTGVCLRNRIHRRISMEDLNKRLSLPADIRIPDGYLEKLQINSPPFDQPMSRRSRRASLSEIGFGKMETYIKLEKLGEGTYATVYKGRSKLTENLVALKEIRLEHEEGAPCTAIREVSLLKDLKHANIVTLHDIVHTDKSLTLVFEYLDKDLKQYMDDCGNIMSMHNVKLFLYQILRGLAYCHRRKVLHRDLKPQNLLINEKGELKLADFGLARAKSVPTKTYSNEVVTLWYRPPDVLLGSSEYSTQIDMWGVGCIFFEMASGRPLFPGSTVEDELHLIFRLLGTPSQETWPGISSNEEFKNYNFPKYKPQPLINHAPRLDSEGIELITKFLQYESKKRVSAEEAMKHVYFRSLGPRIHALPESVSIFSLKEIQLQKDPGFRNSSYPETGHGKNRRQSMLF
# Outline: (§1)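 Kinome-wide competition binding panel run by an outside provider, with each compound tested at a single concentration. Activity is read against the kinase panel.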
# [5] = system: Phosphatidylinositol 4,5-bisphosphate 3-kinase catalytic subunit alpha isoform (Homo sapiens), P42336 [E545K]; assay: Binding affinity to human partial length PIK3CA E545K mutant (R108 to N1068 residues) expressed in HEK293 cells at 1 uM by Kinomescan method relative to control; assay type: cell-based
# [6] = biological target: Ribosomal protein S6 kinase alpha-1 (Homo sapiens) (UniProt Q15418); assay: Binding affinity to wild-type human partial length C-terminal RSK1 kinase domain 2 (P360 to L681 residues) expressed in Escherichia coli BL21 at 1 uM by Kinomescan method relative to control
# [7] = biological target: Casein kinase I isoform alpha-like (Homo sapiens) (UniProt Q8N752); assay: Binding affinity to wild-type human full length CSNK1A1L (M1 to N337 residues) expressed in Escherichia coli BL21 at 1 uM by Kinomescan method relative to control
# Outline: (§2)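 Run as one kinome-wide competition binding panel with each compound at a single fixed concentration. Results were plotted as a kinome-wide selectivity map.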
# [8] = system: Phosphatidylinositol 4,5-bisphosphate 3-kinase catalytic subunit alpha isoform (Homo sapiens), P42336 [H1047Y]; assay: Binding affinity to human partial length PIK3CA H1047Y mutant (R108 to N1068 residues) expressed in HEK293 cells at 1 uM by Kinomescan method relative to control; assay type: cell-based
# [9] = biological target: Mitogen-activated protein kinase 12 (Homo sapiens) (UniProt P53778); assay: Binding affinity to wild-type human full length p38-gamma (M1 to L367 residues) expressed in HEK293 cells at 1 uM by Kinomescan method relative to control; assay type: cell-based; outline: as §1
# [10] = biological target: Receptor-type tyrosine-protein kinase FLT3 (Homo sapiens) (UniProt P36888); assay: Binding affinity to wild-type human partial length FLT3 (V592 to Y969 residues) expressed in Escherichia coli BL21 at 1 uM by Kinomescan method relative to control
# [11] = biological target: Dual specificity protein kinase TTK (Homo sapiens) (UniProt P33981); assay: Binding affinity to wild-type human partial length TTK (N505 to V798 residues) expressed in Escherichia coli BL21 at 1 uM by Kinomescan method relative to control
# Dual specificity protein kinase TTK (Homo sapiens), sequence (P33981 whole entry, the tested form may be a part): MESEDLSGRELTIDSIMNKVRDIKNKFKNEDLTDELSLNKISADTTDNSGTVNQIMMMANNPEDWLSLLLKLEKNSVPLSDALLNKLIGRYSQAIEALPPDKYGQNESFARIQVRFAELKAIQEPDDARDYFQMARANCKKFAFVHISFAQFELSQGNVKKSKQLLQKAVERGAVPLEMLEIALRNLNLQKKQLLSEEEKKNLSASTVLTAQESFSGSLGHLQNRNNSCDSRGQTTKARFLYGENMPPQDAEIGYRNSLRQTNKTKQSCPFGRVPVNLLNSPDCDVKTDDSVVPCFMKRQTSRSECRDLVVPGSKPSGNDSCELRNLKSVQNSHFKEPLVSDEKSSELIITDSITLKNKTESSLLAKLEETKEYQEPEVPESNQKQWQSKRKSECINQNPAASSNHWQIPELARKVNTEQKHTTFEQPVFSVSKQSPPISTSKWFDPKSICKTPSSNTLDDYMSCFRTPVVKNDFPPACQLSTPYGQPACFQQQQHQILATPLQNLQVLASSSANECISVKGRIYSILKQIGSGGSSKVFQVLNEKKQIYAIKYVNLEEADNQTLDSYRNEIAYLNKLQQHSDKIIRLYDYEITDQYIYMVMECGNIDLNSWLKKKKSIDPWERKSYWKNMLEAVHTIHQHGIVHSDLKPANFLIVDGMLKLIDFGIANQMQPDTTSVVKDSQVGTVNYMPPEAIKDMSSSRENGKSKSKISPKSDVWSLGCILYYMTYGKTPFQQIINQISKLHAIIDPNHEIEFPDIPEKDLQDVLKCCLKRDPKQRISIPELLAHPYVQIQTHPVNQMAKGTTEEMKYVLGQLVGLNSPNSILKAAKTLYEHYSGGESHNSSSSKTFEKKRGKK
# [12] = biological target: Serine/threonine-protein kinase PAK 3 (Homo sapiens) (UniProt O75914); assay: Binding affinity to wild-type human full length PAK3 (M1 to R544 residues) expressed in Escherichia coli BL21 at 1 uM by Kinomescan method relative to control; outline: as §1
# [13] = biological target: Macrophage-stimulating protein receptor (Homo sapiens) (UniProt Q04912); assay: Binding affinity to wild-type human partial length MST1R (I1057 to L1363 residues) expressed in Escherichia coli BL21 at 1 uM by Kinomescan method relative to control
# [14] = system: Epidermal growth factor receptor (Homo sapiens), P00533 [G719C]; assay: Binding affinity to human partial length EGFR G719C mutant (R669 to V1011 residues) expressed in Escherichia coli BL21 at 1 uM by Kinomescan method relative to control
# [15] = biological target: Tyrosine-protein kinase TXK (Homo sapiens) (UniProt P42681); assay: Binding affinity to wild-type human partial length TXK (L238 to W527 residues) expressed in Escherichia coli BL21 at 1 uM by Kinomescan method relative to control
# [16] = biological target: Non-receptor tyrosine-protein kinase TNK1 (Homo sapiens) (UniProt Q13470); assay: Binding affinity to wild-type human full length TNK1 (M1 to P661 residues) expressed in Escherichia coli BL21 at 1 uM by Kinomescan method relative to control; outline: as §1
# [17] = system: ALK tyrosine kinase receptor (Homo sapiens), Q9UM73 [L1196M]; assay: Binding affinity to […] human partial length ALK L1196M mutant (I1088 to E1409 residues) expressed in HEK293 cells at 1 uM by Kinomescan method relative to control; assay type: cell-based
# ALK tyrosine kinase receptor (Homo sapiens), Q9UM73 [L1196M], sequence (Q9UM73 whole entry L1196M, looked up, the tested form may be a part): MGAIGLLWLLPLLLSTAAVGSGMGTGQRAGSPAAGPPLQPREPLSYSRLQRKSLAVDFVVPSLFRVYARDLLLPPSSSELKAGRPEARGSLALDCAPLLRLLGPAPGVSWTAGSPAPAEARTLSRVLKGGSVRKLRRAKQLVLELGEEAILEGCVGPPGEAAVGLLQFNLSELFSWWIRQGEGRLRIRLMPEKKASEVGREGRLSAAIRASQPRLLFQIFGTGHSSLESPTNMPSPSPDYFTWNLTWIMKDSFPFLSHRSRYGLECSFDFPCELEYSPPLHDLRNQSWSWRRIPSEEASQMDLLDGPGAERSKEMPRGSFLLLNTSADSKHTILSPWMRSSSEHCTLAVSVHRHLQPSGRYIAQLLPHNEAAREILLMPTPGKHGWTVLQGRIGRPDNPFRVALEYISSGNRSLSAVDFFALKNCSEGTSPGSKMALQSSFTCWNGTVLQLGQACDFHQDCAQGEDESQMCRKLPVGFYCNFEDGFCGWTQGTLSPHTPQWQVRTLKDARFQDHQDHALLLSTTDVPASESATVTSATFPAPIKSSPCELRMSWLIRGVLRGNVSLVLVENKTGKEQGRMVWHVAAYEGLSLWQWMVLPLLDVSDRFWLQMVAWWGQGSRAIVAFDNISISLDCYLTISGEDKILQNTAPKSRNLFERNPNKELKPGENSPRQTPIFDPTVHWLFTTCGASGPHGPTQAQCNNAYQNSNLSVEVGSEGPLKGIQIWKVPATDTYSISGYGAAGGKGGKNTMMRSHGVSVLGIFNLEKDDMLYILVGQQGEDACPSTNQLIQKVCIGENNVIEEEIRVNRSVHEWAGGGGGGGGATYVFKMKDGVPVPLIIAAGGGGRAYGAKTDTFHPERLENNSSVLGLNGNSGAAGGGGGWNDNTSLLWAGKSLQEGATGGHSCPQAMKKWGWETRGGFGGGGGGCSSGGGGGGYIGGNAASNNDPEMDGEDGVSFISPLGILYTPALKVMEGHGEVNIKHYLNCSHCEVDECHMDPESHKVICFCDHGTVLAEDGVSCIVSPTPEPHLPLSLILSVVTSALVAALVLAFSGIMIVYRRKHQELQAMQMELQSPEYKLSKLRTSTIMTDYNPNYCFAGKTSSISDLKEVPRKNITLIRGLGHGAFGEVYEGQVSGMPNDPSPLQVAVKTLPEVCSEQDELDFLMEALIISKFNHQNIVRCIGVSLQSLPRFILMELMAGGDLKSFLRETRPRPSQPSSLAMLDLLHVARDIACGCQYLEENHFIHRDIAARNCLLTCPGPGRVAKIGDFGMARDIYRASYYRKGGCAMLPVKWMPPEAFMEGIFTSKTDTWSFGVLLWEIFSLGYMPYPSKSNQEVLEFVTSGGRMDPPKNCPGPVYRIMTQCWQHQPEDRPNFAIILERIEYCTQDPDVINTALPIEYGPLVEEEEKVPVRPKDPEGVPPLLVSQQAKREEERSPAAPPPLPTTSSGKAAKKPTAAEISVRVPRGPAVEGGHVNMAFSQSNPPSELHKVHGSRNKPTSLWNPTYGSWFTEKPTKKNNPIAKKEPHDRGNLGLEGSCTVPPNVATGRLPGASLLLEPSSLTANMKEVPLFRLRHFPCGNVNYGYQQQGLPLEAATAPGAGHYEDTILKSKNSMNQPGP
# [18] = biological target: Serine/threonine-protein kinase TAO1 (Homo sapiens) (UniProt Q7L7X3); assay: Binding affinity to wild-type human partial length TAOK1 (M1 to A320 residues) expressed in HEK293 cells at 1 uM by Kinomescan method relative to control; assay type: cell-based
# [19] = biological target: Cyclin-dependent kinase 16 (Homo sapiens) (UniProt Q00536); assay: Binding affinity to wild-type human partial length PCTK1 (G160 to A474 residues) expressed in HEK293 cells at 1 uM by Kinomescan method relative to control; assay type: cell-based
# [20] = biological target: Ephrin type-A receptor 1 (Homo sapiens) (UniProt P21709); assay: Binding affinity to wild-type human partial length EPHA1 (V588 to I913 residues) expressed in Escherichia coli BL21 at 1 uM by Kinomescan method relative to control
# Ephrin type-A receptor 1 (Homo sapiens), sequence (P21709 whole entry, the tested form may be a part): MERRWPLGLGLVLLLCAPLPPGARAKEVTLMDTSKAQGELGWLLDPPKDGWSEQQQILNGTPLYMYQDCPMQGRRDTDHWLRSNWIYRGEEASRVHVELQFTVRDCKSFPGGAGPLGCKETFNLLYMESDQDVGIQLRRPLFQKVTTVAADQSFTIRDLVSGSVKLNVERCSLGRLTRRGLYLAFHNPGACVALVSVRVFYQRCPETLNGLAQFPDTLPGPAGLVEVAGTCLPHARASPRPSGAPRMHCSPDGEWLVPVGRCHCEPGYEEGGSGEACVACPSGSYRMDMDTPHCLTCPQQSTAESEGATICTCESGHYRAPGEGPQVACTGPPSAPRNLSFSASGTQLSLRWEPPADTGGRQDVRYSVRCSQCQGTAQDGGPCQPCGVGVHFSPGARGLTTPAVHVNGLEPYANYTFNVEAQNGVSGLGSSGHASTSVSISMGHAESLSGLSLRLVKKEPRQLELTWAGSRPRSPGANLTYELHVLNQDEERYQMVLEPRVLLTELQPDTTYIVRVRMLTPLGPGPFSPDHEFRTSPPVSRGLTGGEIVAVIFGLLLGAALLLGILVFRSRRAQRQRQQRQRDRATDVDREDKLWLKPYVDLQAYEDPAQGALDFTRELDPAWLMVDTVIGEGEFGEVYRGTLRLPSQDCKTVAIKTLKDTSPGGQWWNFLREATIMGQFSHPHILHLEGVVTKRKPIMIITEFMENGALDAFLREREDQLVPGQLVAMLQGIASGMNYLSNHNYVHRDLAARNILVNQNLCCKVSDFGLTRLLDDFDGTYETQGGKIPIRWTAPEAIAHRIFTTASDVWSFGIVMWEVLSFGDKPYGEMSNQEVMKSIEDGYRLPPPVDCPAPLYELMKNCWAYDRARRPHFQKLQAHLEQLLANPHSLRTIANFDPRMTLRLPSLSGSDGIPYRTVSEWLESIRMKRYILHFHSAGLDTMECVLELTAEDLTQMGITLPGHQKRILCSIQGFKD
# [21] = biological target: Activin receptor type-2B (Homo sapiens) (UniProt Q13705); assay: Binding affinity to wild-type human ACVR2B (H169 to D504 residues) expressed in Escherichia coli BL21 at 1 uM by Kinomescan method relative to control
# [22] = biological target: G protein-coupled receptor kinase 3 (Homo sapiens) (UniProt P35626); assay: Binding affinity to wild-type human full length GRK3 (M1 to L688 residues) expressed in HEK293 cells at 1 uM by Kinomescan method relative to control; assay type: cell-based; outline: as §2
# [23] = biological target: Serine/threonine-protein kinase RIO3 (Homo sapiens) (UniProt O14730); assay: Binding affinity to wild-type human full length RIOK3 (M1 to E519 residues) expressed in Escherichia coli BL21 at 1 uM by Kinomescan method relative to control; outline: as §1
# [24] = biological target: Ephrin type-A receptor 6 (Homo sapiens) (UniProt Q9UF33); assay: Binding affinity to wild-type human partial length EPHA6 (Y700 to E1046 residues) expressed in Escherichia coli BL21 at 1 uM by Kinomescan method relative to control
# [25] = system: Tyrosine-protein kinase ABL1 (Homo sapiens), P00519 [F317I]; assay: Binding affinity to human phosphorylated ABL1 F317I mutant (S229 to K512 residues) expressed in HEK293 cells at 1 uM by Kinomescan method relative to control; assay type: cell-based
# Tyrosine-protein kinase ABL1 (Homo sapiens), P00519 [F317I], sequence (P00519 whole entry F317I, the tested form may be a part): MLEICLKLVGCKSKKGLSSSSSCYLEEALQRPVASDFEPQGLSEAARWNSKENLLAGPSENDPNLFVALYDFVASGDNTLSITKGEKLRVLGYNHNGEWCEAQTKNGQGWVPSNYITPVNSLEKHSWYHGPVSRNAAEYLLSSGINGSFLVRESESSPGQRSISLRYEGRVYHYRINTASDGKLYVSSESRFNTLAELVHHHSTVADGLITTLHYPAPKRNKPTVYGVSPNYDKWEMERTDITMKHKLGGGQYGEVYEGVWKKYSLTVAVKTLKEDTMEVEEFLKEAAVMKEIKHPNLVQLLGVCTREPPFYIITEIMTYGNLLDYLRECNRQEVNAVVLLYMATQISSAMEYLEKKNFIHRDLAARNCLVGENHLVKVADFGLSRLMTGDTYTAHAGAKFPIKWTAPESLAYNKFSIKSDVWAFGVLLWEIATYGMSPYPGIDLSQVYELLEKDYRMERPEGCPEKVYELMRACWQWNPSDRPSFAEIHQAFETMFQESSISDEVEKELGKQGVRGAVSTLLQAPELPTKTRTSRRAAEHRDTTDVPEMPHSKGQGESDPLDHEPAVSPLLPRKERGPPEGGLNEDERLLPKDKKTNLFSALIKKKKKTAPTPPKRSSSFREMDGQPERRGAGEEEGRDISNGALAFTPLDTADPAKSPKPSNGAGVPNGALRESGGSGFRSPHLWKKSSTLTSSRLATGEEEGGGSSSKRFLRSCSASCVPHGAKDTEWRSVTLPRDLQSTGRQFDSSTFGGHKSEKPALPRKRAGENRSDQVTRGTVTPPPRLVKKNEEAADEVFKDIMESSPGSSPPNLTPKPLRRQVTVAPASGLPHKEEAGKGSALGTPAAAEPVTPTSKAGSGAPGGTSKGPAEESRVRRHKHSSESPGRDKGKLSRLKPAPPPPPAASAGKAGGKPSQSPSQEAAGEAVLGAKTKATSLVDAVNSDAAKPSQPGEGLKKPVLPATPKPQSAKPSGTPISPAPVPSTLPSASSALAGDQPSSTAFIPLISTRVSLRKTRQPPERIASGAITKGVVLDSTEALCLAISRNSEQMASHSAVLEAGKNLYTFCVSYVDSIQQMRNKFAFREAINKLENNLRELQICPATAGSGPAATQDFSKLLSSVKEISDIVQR
SMILES,Activity [1],Activity [2],Activity [3],Activity [4],Activity [5],Activity [6],Activity [7],Activity [8],Activity [9],Activity [10],Activity [11],Activity [12],Activity [13],Activity [14],Activity [15],Activity [16],Activity [17],Activity [18],Activity [19],Activity [20],further results
CCC(=O)Nc1ccc(C(=O)Nc2ccc(Nc3ncc4c(n3)N(C)c3ccc(C)cc3C(=O)N4C)cc2)cc1,97%,98%,100%,100%,76%,99%,97%,72%,86%,100%,87%,55%,85%,95%,93%,71%,96%,89%,74%,100%,Activity [21]: 100%; Activity [22]: 70%; Activity [23]: 84%; Activity [24]: 76%; Activity [25]: 63%
C=CC(=O)Nc1ccc(C(=O)Nc2ccc(Nc3ncc4c(n3)N(C)c3ccc(C)cc3C(=O)N4C)cc2)cc1,100%,95%,100%,99%,72%,96%,95%,62%,67%,100%,86%,69%,82%,99%,100%,89%,94%,92%,100%,97%,Activity [21]: 100%; Activity [22]: 100%; Activity [23]: 75%; Activity [24]: 86%; Activity [25]: 100%
